Measured values reported in PubChem BioAssay.
Records with an inconclusive call do not appear. Activity calls are given as the source filed them.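 Rule for the calls, unless noted: active = viability at or below 27.92% in each of two runs, the all-compound median minus 4 SD; inconclusive = no clear call, values can overlap the other calls; inactive = the rest.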

Columns and labels:
[1] = S. cerevisiae growth inhibition in permissive medium (OD615), pilot counter-assay for S. cerevisiae lifespan shortening project, permissive growth control (AID 705;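 active = growth inhibition above 25% in both replicates, a cutoff set 3 SD above the mean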); conditions: OD615, 24 h, at 10 µM, hits give high values
In short: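 assay system = Saccharomyces cerevisiae strain carrying genetically modified DeaD replicative-lifespan system | technique = absorbance (optical density) at 615 nm | buffer or medium = permissive raffinose/galactose medium | timing = cells pre-grown 4 h, then 24 h compound exposure, 30 °C humidified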

[2] = S. cerevisiae growth inhibition in restrictive medium, OD615, pilot screen, restrictive growth control, yeast lifespan reduction project (AID 706;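 active = growth inhibition above a set limit, 3 SD over mean compound inhibition, in both replicates, cut at about 43% in these data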;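 note: modified DeaD lifespan yeast strain shifted to restrictive glucose medium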); conditions: OD615, 48 h, at 10 µM, hits give high values
In short: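 System: modified S. cerevisiae. Buffer or medium: CSMM-D glucose medium. Incubation: 4 h pre-growth plus 48 h compound exposure, 30 °C. Detection: absorbance (optical density) measured at 615 nm.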

[3] = doxorubicin toxicity protection in MRP-1 cells – H69AR cells, CellTiter-Glo, duplicate, MRP-1 activator project, pilot screen (AID 807;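 active = viability increase at or above a cutoff of the median across tested compounds plus 3 SD, cut at about 8.5% in these data, passing the limit was not always enough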;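 note: compound pretreatment 18-22 h then 72 h combined with doxorubicin; 0% = doxorubicin alone and 100% = vehicle without doxorubicin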); conditions: H69AR viability with doxorubicin, CellTiter-Glo luminescence; at 10 µM; hits give high values
[4] = viability of HCT116 without oncogenic beta-catenin – human colon tumor cells, pilot screen (AID 823;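 active = cell viability at or below a set limit in both duplicate runs, the limit being the all-compound median minus 4 SD, cut at about 23% in these data, passing the limit was not always enough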;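 note: 0% = wells killed by 20 µM Hyamine and 100% = untreated DMSO cell wells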); conditions: HCT116 beta-catenin knockout viability, CellTiter-Glo, 60 h; at 10 µM; hits give low values
[5] = viability of PTEN-null HCT116 cells – cell-based, HCT116 clonal line, CellTiter-Glo, pilot screen (AID 824); conditions: HCT116 PTEN-deleted viability, 60 h, at 10 µM, hits give low values;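 note: 0% = 20 µM Hyamine control and 100% = vehicle cell control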
[6] = RAM pathway blockade in budding yeast – dse1pr::URA3 reporter, 5-FOA selection, pilot screen (AID 869;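 active = inhibition over a set limit, the all-compound mean plus 3 SD, in both replicate runs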;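 note: 0% = DMSO wells with no growth and 100% = 10 µM 1-NA-PP1 with full growth; RAM network block rescues cells from 5-FOA so hits raise OD615 growth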); conditions: S. cerevisiae dse1pr::URA3 5-FOA growth, OD615, 2 d; at 10 µM; hits give high values; strain carries analog-sensitive mutant Cbk1 kinase
[7] = RAM signaling pathway blockade in yeast – S. cerevisiae, Pdr1DBD-CYC8 efflux-inhibited sensitized strain, primary screen (AID 1298;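 active = RAM network inhibition above 8.4% in each of two replicates, 3 SD over the compound average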;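 note: 0% = DMSO untreated cells without growth and 100% = 10 µM 1-NA-PP1 full growth; higher means more yeast growth rescued from 5-FOA killing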); conditions: S. cerevisiae cbk1-as DSE1-URA3 strain, 5-FOA growth OD615, 2 d; at 50 µM; hits give high values

CCCN1CCC(N(C)CCc2ccc(OC)c(OC)c2)CC1
inactive: growth inhibition [1] -7.87% | growth inhibition [2] -16.1% | viability increase [3] -0.93% | viability [4] 88.4% | viability [5] 94.5% | inhibition [6] 0.465% | RAM network inhibition [7] 2.37%

O=c1nc2s/c(=C\c3ccco3)c(=O)n2nc1Cc1ccccc1
inactive: growth inhibition [1] -15.4% | growth inhibition [2] -3.2% | viability increase [3] -2.41% | viability [4] 97.7% | viability [5] 94.8% | inhibition [6] 2.04% | RAM network inhibition [7] 4.31%

CCOC(=O)c1c(C)oc2ccc(OC(=O)N3CCOCC3)cc12
inactive: growth inhibition [1] -16.1% | growth inhibition [2] 0.815% | viability increase [3] -1.36% | viability [4] 93.8% | viability [5] 89.6% | inhibition [6] 0.115% | RAM network inhibition [7] 0.98%

Cc1ccnc(NC2c3ccccc3C(=O)N2Cc2ccccc2Cl)c1 (configuration not stated)
inactive: growth inhibition [1] 4.26% | growth inhibition [2] 2.1% | viability increase [3] -3.54% | viability [4] 73% | viability [5] 86.8% | inhibition [6] 2.44% | RAM network inhibition [7] 3.54%

O=C(O)C1CCC(=O)N1C1c2ccccc2Oc2ccccc21 (configuration not stated)
inactive: growth inhibition [1] 4.23% | growth inhibition [2] 4.63% | viability increase [3] 0.41% | viability [4] 96% | viability [5] 98.9% | inhibition [6] 0.57% | RAM network inhibition [7] 5.25%

O=C(CSc1nc2c(c(=O)n1-c1ccc(Cl)cc1)SCC2)Nc1nccs1
inactive: growth inhibition [1] -2.95% | growth inhibition [2] -4.84% | viability increase [3] -2.93% | viability [4] 82.5% | viability [5] 78.4% | inhibition [6] 3.08% | RAM network inhibition [7] 5.03%

CCOC(=O)c1[nH]c(C)c(C(=O)OCC)c1C
inactive: growth inhibition [1] -9.48% | growth inhibition [2] 1.48% | viability increase [3] 2.18% | viability [4] 105% | viability [5] 97.5% | inhibition [6] 3.55% | RAM network inhibition [7] 4.06%

COc1cc(NC(=O)c2ccc(S(=O)(=O)N(C)C)cc2)cc(OC)c1OC
inactive: growth inhibition [1] -4.25% | growth inhibition [2] -12.5% | viability increase [3] -2.66% | viability [4] 92.9% | viability [5] 94.3% | inhibition [6] 0.985% | RAM network inhibition [7] 3.48%

O=C(O)c1cccnc1SC1CC(=O)N(c2cccc(C(F)(F)F)c2)C1=O (configuration not stated)
inactive: growth inhibition [1] -15.3% | growth inhibition [2] -3.59% | viability increase [3] 0.62% | viability [4] 103% | viability [5] 101% | inhibition [6] 1.56% | RAM network inhibition [7] 3.58%

Cc1ccn2cc(-c3ccc(S(=O)(=O)N4CCOCC4)cc3)nc2c1
inactive: growth inhibition [1] -2.96% | growth inhibition [2] 6.53% | viability increase [3] 2.12% | viability [4] 106% | viability [5] 102% | inhibition [6] 1.6% | RAM network inhibition [7] 1.79%

Cc1cc(N2CCCC2)n2nc(C)nc2n1
inactive: growth inhibition [1] -10.1% | growth inhibition [2] -17.2% | viability increase [3] -0.52% | viability [4] 102% | viability [5] 101% | inhibition [6] 1.88% | RAM network inhibition [7] 1.98%

Cc1nc2ccccc2c2oc(C(=O)N3CCc4ccccc4C3)cc12
inactive: growth inhibition [1] -17.8% | growth inhibition [2] -23.5% | viability increase [3] -3.07% | viability [4] 73.1% | viability [5] 72.5% | inhibition [6] 1.98% | RAM network inhibition [7] 3.91%

COc1ccc(-c2[nH]c(-c3ccc(F)cc3)nc2SCC(=O)NCc2ccco2)cc1OC
inactive: growth inhibition [1] -4.83% | growth inhibition [2] 12.4% | viability increase [3] -2.49% | viability [4] 96.9% | viability [5] 92.9% | inhibition [6] 0.93% | RAM network inhibition [7] 4.24%

CN(C)C(=O)Nc1cnc2ccccc2c1
inactive: growth inhibition [1] 0.64% | growth inhibition [2] -11.9% | viability increase [3] -0.11% | viability [4] 104% | viability [5] 99.3% | inhibition [6] 1.16% | RAM network inhibition [7] 1.97%

Cc1cccc(Cn2c(SCCN3CCOCC3)nc3c2c(=O)n(C)c(=O)n3C)c1
inactive: growth inhibition [1] 1.68% | growth inhibition [2] 1.63% | viability increase [3] -2.36% | viability [4] 103% | viability [5] 91% | inhibition [6] 0.9% | RAM network inhibition [7] 5.93%

COc1ccccc1NC(=O)C1CCCN(S(=O)(=O)c2cnc[nH]2)C1 (configuration not stated)
inactive: growth inhibition [1] 1.64% | growth inhibition [2] -3.54% | viability increase [3] -0.26% | viability [4] 97% | viability [5] 95.5% | inhibition [6] 0.53% | RAM network inhibition [7] 0.84%

O=C1CCC(=O)N1c1ccc(CSc2nnnn2C2CCCCC2)cc1
inactive: growth inhibition [1] -0.7% | growth inhibition [2] 4.66% | viability increase [3] 0.3% | viability [4] 103% | viability [5] 97.6% | inhibition [6] -0.145% | RAM network inhibition [7] 1.92%

COc1ccc(CNC(=O)CS(=O)Cc2nc(-c3ccc(C)cc3)oc2C)cc1 (configuration not stated)
inactive: growth inhibition [1] -5.34% | growth inhibition [2] 0.735% | viability increase [3] -2.44% | viability [4] 86.9% | viability [5] 93.4% | inhibition [6] 1.39% | RAM network inhibition [7] 5.95%

CCOc1ccccc1NC(=O)C1CCN(S(=O)(=O)c2cccc3cccnc23)CC1
inactive: growth inhibition [1] 1.06% | growth inhibition [2] -4.09% | viability increase [3] -3.97% | viability [4] 85.2% | viability [5] 80.9% | inhibition [6] 1.24% | RAM network inhibition [7] 1.72%

Fc1cccc(-c2cc3nc4c(c(N5CCC6(CC5)OCCO6)n3n2)CCCC4)c1
inactive: growth inhibition [1] 3.03% | growth inhibition [2] -2.67% | viability increase [3] -3.94% | viability [4] 70.6% | viability [5] 61.5% | inhibition [6] 1.19% | RAM network inhibition [7] -0.47%

Cc1ccccc1N1C(=O)c2cccc3c(N(C)CCO)ccc(c23)C1=O
inactive: growth inhibition [1] 5.99% | growth inhibition [2] -6.49% | viability increase [3] -3.91% | viability [4] 104% | viability [5] 90.4% | inhibition [6] 2.26% | RAM network inhibition [7] 2.12%

Cn1c(C(=O)N2CCN(c3ccc(Cl)cc3)CC2)cc2c(=O)n(C)c3ccccc3c21
inactive: growth inhibition [1] -9.61% | growth inhibition [2] 2.92% | viability increase [3] -0.43% | viability [4] 93% | viability [5] 90.6% | inhibition [6] 2.57% | RAM network inhibition [7] 2.59%

Cc1oc2c(O)c(O)ccc2c(=O)c1-c1ccccc1
inactive: growth inhibition [1] -4.7% | growth inhibition [2] 1.24% | viability increase [3] 3.12% | viability [4] 95.1% | viability [5] 90.3% | inhibition [6] -0.32% | RAM network inhibition [7] -0.2%

CC(C)Sc1nnc(Cn2c(=O)sc3ccccc32)n1-c1ccccc1
inactive: growth inhibition [1] 1.75% | growth inhibition [2] -10.2% | viability increase [3] -0.05% | viability [4] 87.1% | viability [5] 86.5% | inhibition [6] -0.63% | RAM network inhibition [7] 5.84%

NC(=O)C1(N2CCCCC2)CCN(C(=O)CCCn2c(=O)[nH]c3ccsc3c2=O)CC1
inactive: growth inhibition [1] -6.16% | growth inhibition [2] 2.1% | viability increase [3] -1.61% | viability [4] 93.5% | viability [5] 91.6% | inhibition [6] 1.89% | RAM network inhibition [7] 0.48%

Cc1c(C)n(C(=O)CSc2nncn2C)c2ccccc12
inactive: growth inhibition [1] 3.06% | growth inhibition [2] 12.8% | viability increase [3] -2.73% | viability [4] 93.2% | viability [5] 98.1% | inhibition [6] 0.94% | RAM network inhibition [7] 3%

CCCn1c(C(C)NC(C)=O)nc2ccccc21 (configuration not stated)
inactive: growth inhibition [1] -10.3% | growth inhibition [2] -16.9% | viability increase [3] -1.47% | viability [4] 99.2% | viability [5] 90.7% | inhibition [6] 1.3% | RAM network inhibition [7] 1.25%

CCc1cccc(NC(=O)CCS(=O)(=O)c2cccc3nonc23)c1
inactive: growth inhibition [1] 0.64% | growth inhibition [2] -9.32% | viability increase [3] -1.95% | viability [4] 93.8% | viability [5] 95.3% | inhibition [6] 0.47% | RAM network inhibition [7] 2.79%

CC(C)=C1SC(N2CCN(Cc3ccccc3)CC2)=NC1=O
inactive: growth inhibition [1] -6.78% | growth inhibition [2] -0.855% | viability increase [3] -2.86% | viability [4] 94.9% | viability [5] 97.5% | inhibition [6] 0.52% | RAM network inhibition [7] 4.6%

CCOc1ccc(-c2nnc3n2N=C(c2ccc(OC)cc2)CS3)cc1
inactive: growth inhibition [1] -2.4% | growth inhibition [2] -3.84% | viability increase [3] -5.29% | viability [4] 84% | viability [5] 82% | inhibition [6] 1.72% | RAM network inhibition [7] 5.3%

Cn1cccc1Cc1nnc(SCC(=O)NCc2ccccc2)n1-c1ccc(F)cc1
inactive: growth inhibition [1] -3.32% | growth inhibition [2] 0.42% | viability increase [3] -3.08% | viability [4] 90.8% | viability [5] 89.8% | inhibition [6] 2.85% | RAM network inhibition [7] 2.8%
